Columns and labels:
Estrogen receptor [1] = molecular target: T1, Estrogen receptor (Homo sapiens, UniProt P03372); test: Binding affinity to recombinant His-tagged ERalpha LBD (307 to 554 residue) (unknown origin) expressed in Escherichia coli preincubated for 15 mins followed by ligand addition and measured after 1 hr by fluorescent polarization assay
T1 sequence (P03372 whole entry): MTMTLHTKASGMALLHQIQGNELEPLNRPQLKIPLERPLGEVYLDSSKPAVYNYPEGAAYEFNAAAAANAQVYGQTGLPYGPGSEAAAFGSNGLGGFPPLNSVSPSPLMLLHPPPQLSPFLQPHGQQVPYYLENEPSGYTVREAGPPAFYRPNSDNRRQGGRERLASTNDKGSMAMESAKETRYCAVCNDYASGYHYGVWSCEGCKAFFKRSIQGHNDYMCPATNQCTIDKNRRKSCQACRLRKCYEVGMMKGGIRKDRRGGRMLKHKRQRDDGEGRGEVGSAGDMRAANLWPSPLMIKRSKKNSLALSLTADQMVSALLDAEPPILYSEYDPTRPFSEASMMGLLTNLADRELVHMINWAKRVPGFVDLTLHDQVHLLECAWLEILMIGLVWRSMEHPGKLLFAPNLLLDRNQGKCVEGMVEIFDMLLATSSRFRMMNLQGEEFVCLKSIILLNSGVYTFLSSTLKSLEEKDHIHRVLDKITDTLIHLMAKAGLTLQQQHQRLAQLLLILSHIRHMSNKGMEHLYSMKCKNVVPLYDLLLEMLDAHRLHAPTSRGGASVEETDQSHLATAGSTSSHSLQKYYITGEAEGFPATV
In short: (§1)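 ERα LBD (aa 307–554), WT or D538G, S463P, Y537S, with N-terminal Avi-Tev-His tag, expressed in E. coli T7 Express (20 °C, 12 h, IPTG). Purified by Ni-NTA then size exclusion. Compound preincubated with protein 15 min, fluorescent ligand added, 1 h at room temperature. FP read ex 485/em 535 nm; duplicate runs averaged.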

Estrogen receptor [2] = molecular target: T1, Estrogen receptor; test: Induction of ERalpha degradation in human MCF7 cells assessed as decrease in ERalpha protein expression incubated for 48 hrs by Western blot analysis; format: cell-based
[3] = Apparent permeability of compound across apical to basolateral side in MDCK cells; format: ADME, cell-based, Canis lupus familiaris; settings: dog
[4] = Volume of distribution at steady state in CD1 mouse at 0.3 mg/kg, iv administered as cassette dosing […]; format: ADME, organism-based; settings: in vivo, read-out: Vdss
[5] = AUCinfinity in CD1 mouse at 10 mg/kg, sc administered as single dose […]; format: ADME, organism-based; set-up: route subcutaneous, dose 10 mg/kg; settings: in vivo
[6] = Microsomal stability in mouse liver microsomes assessed as intrinsic clearance measured upto 60 mins; format: ADME, Microsome; settings: read-out: CLH
In short: (§2)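 Compounds at 2 μM final incubated with pooled human or male mouse liver microsomes. Percent remaining measured at 0, 15, 30, 45 and 60 min and used to calculate in vitro half-life.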

MCF7 [7] = test: Antiproliferative activity against human MCF7 cells assessed as growth inhibition preincubated with estradiol for 30 mins followed by compound addition and measured after 72 hrs by CellTiter-Glo assay; format: functional
Estrogen receptor [8] = molecular target: Estrogen receptor (Homo sapiens, UniProt P03372, Y537S); test: Binding affinity to ERalpha Y537S mutant (unknown origin) expressed in Escherichia coli preincubated for 15 mins followed by ligand addition and measured after 1 hr by fluorescent polarization assay; in short: as §1
[9] = Microsomal stability in human liver microsomes assessed as intrinsic clearance measured upto 60 mins; format: ADME, Microsome; settings: read-out: CLH; in short: as §2
Estrogen receptor [10] = molecular target: Estrogen receptor (Homo sapiens, UniProt P03372, D538G); test: Binding affinity to ERalpha D538G mutant (unknown origin) expressed in Escherichia coli preincubated for 15 mins followed by ligand addition and measured after 1 hr by fluorescent polarization assay; in short: as §1
[11] = Half life in CD1 mouse at 0.3 mg/kg, iv administered as cassette dosing […]; format: ADME, organism-based; settings: in vivo
[12] = Plasma protein binding in human; format: ADME, cell-free; settings: read-out: PPB
MCF7 [13] = test: Antiproliferative activity against human MCF7 cells assessed as growth inhibition preincubated with estradiol for 30 mins followed by compound addition and measured after 7 days by CellTiter-Glo assay; format: functional; settings: MCF7, 168 h, time 7 day
In short: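 MCF7 cells seeded in hormone-deprived media for 72 h. All wells except minimum-signal controls received 0.1 nM estradiol for 30 min, then compound in a 10-point dose series. Incubated 7 days at 37 °C, 5% CO2; ATP content read by CellTiter-Glo 2.0. Duplicate runs averaged.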

Estrogen receptor [14] = molecular target: Estrogen receptor (Homo sapiens, UniProt P03372, S463P); test: Binding affinity to ERalpha S463P mutant (unknown origin) expressed in Escherichia coli preincubated for 15 mins followed by ligand addition and measured after 1 hr by fluorescent polarization assay; in short: as §1
[15] = Solubility of compound; format: physicochemical
[16] = Cmax in CD1 mouse at 10 mg/kg, sc administered as single dose […]; format: ADME, organism-based; set-up: route subcutaneous, dose 10 mg/kg; settings: in vivo
[17] = Half life in CD1 mouse at 10 mg/kg, sc administered as single dose […]; format: ADME, organism-based; settings: in vivo
[18] = Clearance in CD1 mouse at 0.3 mg/kg, iv administered as cassette dosing […]; format: ADME, organism-based; settings: in vivo
[19] = Bioavailability in CD1 mouse at 10 mg/kg, sc administered as single dose […]; format: ADME, organism-based; settings: in vivo
Estrogen receptor [20] = molecular target: T1, Estrogen receptor; test: Induction of ERalpha degradation in human MCF7 cells assessed as decrease in ERalpha protein expression incubated for 48 hrs under hormone-deprived medium by Western blot analysis; format: cell-based
In short: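 In-cell western: MCF7 seeded in hormone-deprived media for 72 h, then 10-point dose series in the same media for 48 h. Minimum-signal control compound at 1 μM. Cells fixed (4% formaldehyde), permeabilized (0.1% Triton X-100), blocked (3% fish gelatin), stained for ERα and α-tubulin, imaged; ERα normalized to tubulin.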

MCF7 [21] = test: Antiproliferative activity against human MCF7 cells assessed as growth inhibition preincubated with estradiol for 30 mins followed by compound addition and measured after 7 days by CellTiter-Glo assay; settings: MCF7, 7 days
Estrogen receptor [22] = molecular target: T1, Estrogen receptor; test: Induction of ERalpha degradation in human MCF7 cells assessed as decrease in ERalpha protein expression incubated for 24 hrs by Western blot analysis; format: cell-based
[23] = molecular target: T2, Estrogen receptor (Homo sapiens) (UniProt P03372); test: Induction of ERalpha degradation in human MCF7 cells assessed as degradation maximum incubated for 48 hrs under starved CSS media condition by Western blot analysis relative to control; format: cell-based
T2 sequence (whole entry): T1 sequence (P03372 whole entry)
In short: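 MCF7 cells in hormone-deprived media (agonist mode) or full-serum media (antagonist mode) were treated with 1 μM compound over a 48 h time course. Cells were lysed and ERα was detected by western blot, with tubulin as the normalizer.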

[24] = Toxicity in CD1 mouse xenografted with human MCF7 cells assessed as change in body weight at 3 mg/mouse, sc administered once weekly for 28 days; settings: in vivo, 672 h
MCF7 [25] = test: Antitumor activity against human MCF7 cells xenografted in CD1 mouse assessed as tumor growth inhibition at 3 mg/kg, sc administered once daily for 28 days by caliper method; settings: 672 h, read-out: TGI

Estrogen receptor (Homo sapiens, UniProt P03372, D538G), sequence (P03372 whole entry D538G): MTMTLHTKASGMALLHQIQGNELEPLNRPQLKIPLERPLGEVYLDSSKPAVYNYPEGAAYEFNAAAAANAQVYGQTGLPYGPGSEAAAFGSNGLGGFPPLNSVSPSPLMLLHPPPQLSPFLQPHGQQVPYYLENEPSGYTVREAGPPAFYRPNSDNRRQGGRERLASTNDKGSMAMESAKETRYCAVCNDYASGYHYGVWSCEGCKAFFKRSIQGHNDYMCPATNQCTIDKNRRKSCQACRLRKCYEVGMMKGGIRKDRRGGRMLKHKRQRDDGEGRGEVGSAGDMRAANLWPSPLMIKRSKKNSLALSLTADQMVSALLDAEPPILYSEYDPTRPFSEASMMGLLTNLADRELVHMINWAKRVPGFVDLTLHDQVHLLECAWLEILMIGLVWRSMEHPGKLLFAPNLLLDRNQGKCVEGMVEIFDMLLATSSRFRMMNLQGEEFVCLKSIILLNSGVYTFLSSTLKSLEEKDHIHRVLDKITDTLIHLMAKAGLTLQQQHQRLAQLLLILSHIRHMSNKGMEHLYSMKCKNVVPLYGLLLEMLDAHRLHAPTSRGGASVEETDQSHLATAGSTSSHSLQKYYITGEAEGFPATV
Estrogen receptor (Homo sapiens, UniProt P03372, Y537S), sequence (P03372 whole entry Y537S): as the sequence (P03372 whole entry D538G) above, with Y537S, G538D counted along it
Estrogen receptor (Homo sapiens, UniProt P03372, S463P), sequence (P03372 whole entry S463P): as the sequence (P03372 whole entry D538G) above, with S463P, G538D counted along it

Compound | IC50 (Estrogen receptor [1]) [nM] | GI50 (MCF7 [7]) [µM] | IC50 (Estrogen receptor [8]) [nM] | IC50 (Estrogen receptor [10]) [nM] | GI50 (MCF7 [13]) [nM] | IC50 (Estrogen receptor [14]) [nM] | also measured
Cc1ncsc1-c1ccc([C@H](C)NC(=O)[C@@H]2C[C@@H](O)CN2C(=O)[C@H](NC(=O)COCc2cn(CCOc3ccc(N(Cc4cccc(O)c4Cl)CC4(c5ccccc5F)CCCC4)cc3)nn2)C(C)(C)C)cc1 | 17 | > 10 | 332 | 269 | 165 | 170 | DC50 (Estrogen receptor [2]): 4.2 nM; Papp A→B [3]: < 0.1 ×10⁻⁶ cm/s; Vd [4]: 1.24 L/kg; AUC(0-inf) [5]: 9.8 µM·h; microsomal CLint [6]: 199 µL/min/mg; microsomal CLint [9]: 31 µL/min/mg; half-life [11]: 162 min; fraction unbound [12]: < 0.004; solubility [15]: < 0.2 µM; Cmax [16]: 1500 nM; half-life [17]: 1260 min; clearance [18]: 20 mL/min/kg; bioavailability [19]: 83%
Oc1cccc(CN(CC2(c3ccccc3F)CCCC2)c2ccccc2)c1Cl | 15 | < 0.005 | – | – | > 10000 | – | –
Cc1ncsc1-c1ccc([C@H](C)NC(=O)[C@@H]2C[C@@H](O)CN2C(=O)[C@@H](NC(=O)COCc2cn(CCOc3ccc(Cn4c(-c5ccc(O)cc5)c(C)c5cc(O)ccc54)cc3)nn2)C(C)(C)C)cc1 | 11 | > 10 | 8.1 | 287 | 247 | 21 | DC50 (Estrogen receptor [20]): 20 nM
Oc1cccc(CN(CCCN2CCCCC2)CC2(c3ccccc3F)CCCC2)c1Cl | 960 | – | – | – | – | – | –
Oc1cccc(CN(CCN2CCCCC2)CC2(c3ccccc3F)CCCC2)c1Cl | > 10000 | – | – | – | – | – | –
Cc1ncsc1-c1ccc([C@H](C)NC(=O)[C@@H]2C[C@@H](O)CN2C(=O)[C@@H](NC(=O)COCCOCCOCc2cn(CCOc3ccc(Cn4c(-c5ccc(O)cc5)c(C)c5cc(O)ccc54)cc3)nn2)C(C)(C)C)cc1 | 22 | > 10 | 15 | 9.3 | 211 | 6 | DC50 (Estrogen receptor [20]): 9 nM
Oc1cccc(CN(CCOCCN2CCCCC2)CC2(c3ccccc3F)CCCC2)c1Cl | 83 | > 10 | – | – | 3100 | – | –
Cc1c(-c2ccc(O)cc2)n(Cc2ccc(OCCn3cc(COCCOc4cccc5c4C(=O)N(C4CCC(=O)NC4=O)C5=O)nn3)cc2)c2ccc(O)cc12 (stereo not drawn) | 1.6 | > 10 | 3.2 | 4.7 | 3250 | 2.1 | DC50 (Estrogen receptor [20]): 2500 nM
CN[C@H](C)C(=O)N[C@H](C(=O)N1CCC[C@H]1c1nc(C(=O)c2ccc(F)cc2)cs1)C1CCN(C(=O)COCCOCc2cn(CCOc3ccc(Cn4c(-c5ccc(O)cc5)c(C)c5cc(O)ccc54)cc3)nn2)CC1 | 52 | – | – | – | > 10000 | – | GI50 (MCF7 [21]): > 10 µM; DC50 (Estrogen receptor [22]): > 10 µM
CN(Cc1cccc(O)c1Cl)CC1(c2ccccc2F)CCCC1 | 15 | 0.55 | 8.1 | 7.2 | > 10000 | 21 | –
Oc1cccc(CN(CC2(c3ccccc3F)CCCC2)c2ccc(OCCN3CCCCC3)cc2)c1Cl | 8 | > 10 | – | – | 68 | – | DC50 (Estrogen receptor [20]): 15 nM; Activity [23]: 70%
C[C@]12CC[C@@H]3c4ccc(O)cc4C[C@@H](CCCCCCCCC[S+]([O-])CCCC(F)(F)C(F)(F)F)[C@H]3[C@@H]1CC[C@@H]2O (stereo partly drawn) [FULVESTRANT] | – | – | – | – | – | – | Activity [24]: Non-Toxic; inhibition in vivo at 3 mg/kg (MCF7 [25]): 91.6%
CN(Cc1cccc(O)c1Cl)C(C1CCCC1)C(F)(F)F (stereo not drawn) | 71 | 0.46 | 24 | 45 | > 10000 | 110 | –
Cc1ncsc1-c1ccc(CNC(=O)N2C[C@H](O)CC2C(=O)[C@H](NC(=O)C2(F)CC2)C(C)(C)C)c(OCCOCc2cn(CCOc3ccc(Cn4c(-c5ccc(O)cc5)c(C)c5cc(O)ccc54)cc3)nn2)c1 (stereo partly drawn) | 5.3 | > 10 | 52 | 29 | 34 | 14 | DC50 (Estrogen receptor [2]): 27 nM
CN(Cc1cccc(O)c1Cl)CC1(c2ccc(OCCN3CCCCC3)cc2F)CCCC1 | 62 | < 0.005 | – | – | > 10000 | – | –
CN[C@@H](C)C(=O)N[C@H](C(=O)N1CCC[C@H]1c1nc(C(=O)c2cccc(OCCOCc3cn(CCOc4ccc(Cn5c(-c6ccc(O)cc6)c(C)c6cc(O)ccc65)cc4)nn3)c2)cs1)C1CCCCC1 | 7.3 | > 10 | 61 | 40 | 51 | 24 | DC50 (Estrogen receptor [2]): 174 nM
Cc1ncsc1-c1ccc([C@H](C)NC(=O)[C@@H]2C[C@@H](O)CN2C(=O)[C@@H](NC(=O)COCCOCc2cn(CCOc3ccc(Cn4c(-c5ccc(O)cc5)c(C)c5cc(O)ccc54)cc3)nn2)C(C)(C)C)cc1 | 22 | > 10 | 38 | 27 | 335 | 18 | DC50 (Estrogen receptor [20]): 20 nM
CN(Cc1cccc(O)c1Cl)CC1(c2ccccc2OCCN2CCCCC2)CCCC1 | > 10000 | > 10 | – | – | 3140 | – | –

From ChEMBL document CHEMBL4831478, “Bispecific Estrogen Receptor α Degraders Incorporating Novel Binders Identified Using DNA-Encoded Chemical Library Screening” (J Med Chem, 2021)
